Compounds with a hit are over-represented: about 1.7% of the library has one in this group of screens.
M5 ag: agonists of human muscarinic M5 receptor (CHRM5); CHO-K1 hM5 cells, Fluo-8 calcium fluorescence; 0% DMSO wells, 100% maximal acetylcholine response; activation, % at 3 µM; hit rate 0.19% among 360,000;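 active = activation above the run's mean over test compounds plus 3 SD, cut at about 23% in these data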;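 also: signal is peak over basal fluorescence ratio across the kinetic read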
Target sequence (P08912 whole entry, looked up): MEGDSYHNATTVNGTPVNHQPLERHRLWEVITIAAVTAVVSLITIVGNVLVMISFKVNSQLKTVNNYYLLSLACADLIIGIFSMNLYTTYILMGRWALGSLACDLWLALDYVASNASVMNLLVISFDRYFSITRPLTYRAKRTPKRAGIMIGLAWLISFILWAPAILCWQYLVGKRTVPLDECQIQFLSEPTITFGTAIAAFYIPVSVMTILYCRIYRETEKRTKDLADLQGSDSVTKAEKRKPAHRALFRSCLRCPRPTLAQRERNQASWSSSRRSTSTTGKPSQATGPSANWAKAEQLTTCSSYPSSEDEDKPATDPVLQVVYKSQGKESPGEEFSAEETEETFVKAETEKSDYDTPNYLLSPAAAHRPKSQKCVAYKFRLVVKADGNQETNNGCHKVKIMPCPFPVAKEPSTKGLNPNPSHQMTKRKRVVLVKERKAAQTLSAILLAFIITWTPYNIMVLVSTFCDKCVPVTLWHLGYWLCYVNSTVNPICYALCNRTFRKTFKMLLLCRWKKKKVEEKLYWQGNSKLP
CHO-K1 Ca antag: M1 antagonist counterscreen hit in parental CHO-K1 cells | ATP-induced calcium, Fluo-8 fluorescence | inhibition, % at 3 µM | hit rate 0.6% among 360,000;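 active = inhibition above a per-plate cutoff, the plate's mean sample inhibition plus 3 SD, cut at about 24% in these data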
M1 PAM parental: counter-screen for M1 PAMs: effect in parental CHO-K1 cells; ATP EC20, Fluo-8 calcium fluorescence; 0% at ATP EC20, 100% at ATP max; activation, % at 3 µM; hit rate 0.02% among 360,000; AID 602247;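 active = activation above the run cutoff, the mean activation of all test compounds plus 3 SD, cut at about 40% in these data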;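 also: peak over basal fluorescence ratio in a 140 s read after ATP addition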
M1 ag parental: nonselective activator or artifact in parental CHO-K1 cells; Fluo-8 calcium fluorescence; scaled to maximal ATP response, vehicle zero; activation, % at 3 µM; hit rate 0.48% among 360,000; in the data active = activation above about 15%;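 also: untransfected CHO-K1 host cells lacking M1 receptor as counterscreen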
CHRM5 antagonist: CHRM5 antagonism in calcium assay. P08912. CHO-hM5 cells, Fluo-8 calcium fluorescence, ACh EC80. inhibition, % at 3 µM. hit rate 0.59% among 360,000. AID 624040;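 active = inhibition above a per-plate cutoff, the mean of that plate's test compounds plus 3 SD, cut at about 27% in these data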
CHRM5 PAM: potentiates acetylcholine response at human M5 receptor; P08912; CHO-K1 hM5, Fluo-8 calcium, ACh EC20 PAM; 0% = ACh EC20, 100% = ACh EC100; activation, % at 3 µM; hit rate 0.3% among 360,000;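 active = activation above the run cutoff, the mean activation of all test compounds plus 3 SD, cut at about 18% in these data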
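Assay system – human M5 receptor in CHO-K1 cells · Read-out – % activation, ACh-normalized · Technique – Fluo-8 calcium fluorescence · Dosing – single-point, 3 µM nominal · Incubation – Fluo-8 loading 80 min at 37 °C plus 30 min room temperature · Repeats – singlicate, one well per test compound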
Hits are given with their value; n = inactive.

SMILES	M5 ag	CHO-K1 Ca antag	M1 PAM parental	M1 ag parental	CHRM5 antagonist	CHRM5 PAM
Cc1ccsc1/C=c1\sc2ncnn2c1=O	n	n	n	n	n	n
COc1ccc(C(c2nnnn2-c2ccc(OC)cc2)N2CCN(C/C=C/c3ccccc3)CC2)cc1 (stereo unspecified)	n	n	n	n	51	n
O=C(Nc1ccccc1)Nc1ccc(Br)c(Cl)c1	n	26.8	n	n	n	n
N#CC1=C(SCC(=O)NC23CC4CC(CC(C4)C2)C3)NC(=O)C(C#N)C12CCCCC2 (stereo unspecified)	n	n	n	n	29	n
O=C(COc1cccc(Cl)c1)NNC(=S)Nc1ccccc1	n	n	n	n	n	n
O=[N+]([O-])c1cc(Cl)cc(/C=N/n2cnnc2)c1O	n	n	n	n	n	24.7
COc1ccc(CCN=C(N)NS(=O)(=O)c2ccc(C)cc2)cc1OC	n	n	n	n	n	n
CCN(CC)C(=O)CSc1nc2ccccc2c(=O)n1OC(C)C	n	n	n	n	n	23
CN(CC(=O)Nc1ccc(C#N)cc1)Cc1ccc(Cl)cc1	n	n	n	n	n	n
CC(Oc1ccc(C(=O)c2ccccc2)cc1)C(=O)Nc1ccc(S(N)(=O)=O)cc1 (stereo unspecified)	n	n	n	18	n	n
Nc1nc2ccccc2n1S(=O)(=O)c1ccc(Cl)cc1	n	n	n	n	40	n
O=C(Nc1ccc(-n2ccc(C(F)(F)F)n2)cc1)Nc1cccc(Cl)c1	n	30.5	n	n	38.2	n
Cc1ccc(NS(=O)(=O)c2cc([N+](=O)[O-])ccc2NNC(=S)Nc2cc(C)ccc2C)c(C)c1	n	n	n	n	37	n
CCCN1CCN(C(=O)CCS(=O)(=O)c2cc3c(cc2Cl)NC(=O)CO3)CC1	n	26	n	n	n	n
COc1ccc(CN(C)C[C@@H]2OCCCC[C@H](C)Oc3ccc(NC(=O)Cc4ccccc4)cc3C(=O)N([C@@H](C)CO)C[C@@H]2C)cc1	n	n	n	n	n	n
CCn1c(SCC(=O)Nc2cccc(C)c2)nc2c(c1=O)SC(C)C2 (stereo unspecified)	n	35	n	n	n	n
COCCNC(=O)c1ccc2c(=O)n(CCOC)c(=O)[nH]c2c1	n	n	n	n	n	n
O=C(Nc1cccc(C(=O)O)c1)/C(=C/c1ccc2c(c1)OCO2)NC(=O)c1cccc(Br)c1	n	n	n	n	28.0	n
O=C(N/N=C/c1ccncc1)c1cc(Br)ccc1OCc1ccccc1	n	n	n	n	n	n
O=C(CN1CCc2ccccc2C1)Nc1ccc(Br)cc1	n	n	n	n	n	n
CC1=C(C(=O)c2ccccc2)C(c2cn(-c3ccccc3)nc2-c2ccc(Cl)cc2)NC(=S)N1 (stereo unspecified)	n	n	n	n	n	n
O=C(N/N=C/c1cccc(O)c1)C(=O)N1CCCCCC1	n	n	n	n	n	n
O=C1CC(=O)CC(c2ccccc2)C1	n	n	n	n	n	n
COc1cccc(N2C(=O)CN(Cc3cc(OC)c(OC)c(OC)c3)C2=S)c1	n	n	n	n	n	n
O=C(C=Cc1ccc2c(c1)OCO2)c1ccccc1	n	n	n	n	n	n
SMILES	M5 ag	CHO-K1 Ca antag	M1 PAM parental	M1 ag parental	CHRM5 antagonist	CHRM5 PAM
Cc1cccc(C(=O)Nc2ccccc2C(=O)OCC(=O)Nc2ccc(C#N)cc2)c1	n	n	n	n	28	n
COc1ccccc1N1CCN(CCCCCCOc2ccc(F)cc2)CC1	n	n	n	n	39.1	n
O=C(Nc1ccc2ncccc2c1)c1cccc(Br)c1	n	n	n	n	n	n
NC(=O)CCCn1c(C(=O)c2cc(Cl)c(N)c(Cl)c2)c2ccc(C(F)(F)F)cc2[n+]1[O-]	n	n	n	n	n	n
CC(=O)c1ccccc1NC(=O)COC(=O)C1CCCN1S(=O)(=O)c1ccccc1F (stereo unspecified)	n	n	n	n	n	n
Cc1cc(C)c2c(CN3CCN(c4ccccc4)CC3)cc(=O)oc2c1	n	n	n	n	n	n
Cc1cc([N+](=O)[O-])ccc1NCc1ccccc1	n	n	n	n	n	n
